Experimental data taken from ChEMBL document CHEMBL1125911, “Synthesis and biological activity of new HMG-CoA reductase inhibitors. 3. Lactones of 6-phenoxy-3,5-dihydroxyhexanoic acids” (J Med Chem, 1991).
Blank lines part the entries; values can stand above or below the compound they belong to.

Key:
Rattus norvegicus [1] = assay: Compound was tested for effect on serum HDL after oral administration of 100 mg/kg in male rats; format: functional
Summary of the method: (§1)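 Male HOE:WISKf (SPF 71) rats, initial body weight over 180 g, n = 10 per group, dosed once daily in the morning by gavage in polyethylene glycol 400 for 7 days; controls received vehicle. Fasted after last dose, bled retroorbitally 24 h later under mild ether. Liver and body weight recorded. Pooled group serum was ultracentrifuged into VLDL (<1.006), LDL (1.006-1.04) and HDL (1.04-1.21). Values are % change versus control.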

Rattus norvegicus [2] = assay: Compound was tested for effect on serum LDL after oral administration of 100 mg/kg in male rats; format: functional; summary of the method: as §1
Rattus norvegicus [3] = assay: Compound was tested for effect on body weight after oral administration of 100 mg/kg in male rats.; format: functional; summary of the method: as §1
Rattus norvegicus [4] = assay: Compound was tested for effect on serum VLDL after oral administration of 100 mg/kg in male rats; format: functional; summary of the method: as §1
Rattus norvegicus [5] = assay: Compound was tested for effect on liver weight after oral administration of 100 mg/kg in male rats.; format: functional; summary of the method: as §1
Sus scrofa [6] = species on record: Sus scrofa; assay: In vitro inhibition of Cu2+ catalyzed LDL oxidation; format: functional
Summary of the method: (§2)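 Porcine plasma LDL isolated by sequential ultracentrifugation (density 1.019-1.063 g/mL), dialysed against PBS pH 7.4, then diluted to 0.1 mg/mL protein. Preincubated 1 h at 37 °C under N2 with compound in ethanol. Oxidised with 5 μM Cu2+ for 2 h at 37 °C in air. Fluorescence read at ex 365/em 430 nm.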

Sus scrofa [7] = species on record: Sus scrofa; assay: Compound was tested for inhibition of Cu2+ catalyzed LDL oxidation and the potency relative to terbufucine was determined; format: functional; summary of the method: as §2
Rattus norvegicus [8] = assay: Compound was tested for effect on serum LDL after oral administration of 30 mg/kg in male rats; format: functional; summary of the method: as §1
Rattus norvegicus [9] = assay: Compound was tested for effect on body weight after oral administration of 30 mg/kg in male rats.; format: functional; summary of the method: as §1
Rattus norvegicus [10] = assay: Compound was tested for effect on serum HDL after oral administration of 30 mg/kg in male rats; format: functional; summary of the method: as §1
Rattus norvegicus [11] = assay: Compound was tested for effect on serum VLDL after oral administration of 30 mg/kg in male rats; format: functional; summary of the method: as §1
Rattus norvegicus [12] = assay: Compound was tested for effect on liver weight after oral administration of 30 mg/kg in male rats.; format: functional; summary of the method: as §1
[13] = target: T1, 3-hydroxy-3-methylglutaryl-coenzyme A reductase (Homo sapiens) (UniProt P04035); assay: (§3) Inhibition of HMG-CoA reductase compared to mevinolin.; format: functional
T1 sequence (whole entry): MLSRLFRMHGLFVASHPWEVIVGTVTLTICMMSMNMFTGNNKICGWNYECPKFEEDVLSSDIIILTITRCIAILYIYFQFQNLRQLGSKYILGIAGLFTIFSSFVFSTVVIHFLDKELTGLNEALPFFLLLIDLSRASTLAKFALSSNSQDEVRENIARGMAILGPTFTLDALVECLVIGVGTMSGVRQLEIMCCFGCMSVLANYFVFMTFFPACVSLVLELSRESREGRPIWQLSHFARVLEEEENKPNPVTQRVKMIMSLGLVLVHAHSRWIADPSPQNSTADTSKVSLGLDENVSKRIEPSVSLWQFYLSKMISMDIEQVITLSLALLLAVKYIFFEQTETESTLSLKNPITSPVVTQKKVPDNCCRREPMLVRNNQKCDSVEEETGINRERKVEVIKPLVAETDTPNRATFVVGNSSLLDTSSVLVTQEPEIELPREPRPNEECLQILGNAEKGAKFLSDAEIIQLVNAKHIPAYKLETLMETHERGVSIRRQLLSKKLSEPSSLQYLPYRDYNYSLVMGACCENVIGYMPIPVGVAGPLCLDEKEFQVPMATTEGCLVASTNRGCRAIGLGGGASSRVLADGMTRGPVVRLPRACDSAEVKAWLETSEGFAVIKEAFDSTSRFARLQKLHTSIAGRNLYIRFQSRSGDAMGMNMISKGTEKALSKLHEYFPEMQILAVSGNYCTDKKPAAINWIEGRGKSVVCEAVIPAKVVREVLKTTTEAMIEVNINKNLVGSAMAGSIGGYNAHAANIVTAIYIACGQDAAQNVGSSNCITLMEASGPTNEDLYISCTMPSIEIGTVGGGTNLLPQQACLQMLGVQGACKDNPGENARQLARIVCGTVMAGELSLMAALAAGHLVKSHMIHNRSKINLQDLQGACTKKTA
Summary of the method: (§4)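 Solubilized, partially purified rat liver HMG-CoA reductase. IC50 from four or five inhibitor concentrations. Relative potency compared IC50 with mevinolin (set to 100), corrected for molecular weight.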

Oryctolagus cuniculus [14] = assay: Tested in vivo for hypocholesterolemic activity by measuring its ability to decrease serum total cholesterol, after oral administration of 5 mg/kg body wt. per day in normolipidemic NZW rabbits; format: functional
Summary of the method: (§5)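 NZW rabbits (n = 5 or 6) dosed orally daily for 10 days. Serum total cholesterol reported as % change versus control. For 20 mg/kg, that dose was given on days 11-20 after 10 mg/kg, with the value read on day 20. Error given as SEM.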

Rattus norvegicus [15] = species on record: Rattus norvegicus; assay: Compound was tested for inhibition of microsomal lipid peroxidation and the potency relative to terbufucine was determined; format: functional
Summary of the method: (§6)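 Rat liver microsomes in 50 mM Tris-HCl pH 7.4 with 100 mM KCl and 6.0 mM MgCl2, final protein 0.4 mg/mL. Peroxidation was started with ADP (2 mM)/FeCl3 (10 μM) plus an NADPH-regenerating system. Incubation 30 min at 37 °C with shaking. Thiobarbituric acid reactive substances were read at 535 nm.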

Rattus norvegicus [16] = species on record: Rattus norvegicus; assay: In vitro inhibition of microsomal lipid peroxidation at 10e-5 M conc.; format: functional; summary of the method: as §6
[17] = target: T2, 3-hydroxy-3-methylglutaryl-coenzyme A reductase (Homo sapiens, UniProt P04035); assay: Inhibition of the incorporation of sodium [14C]acetate into cholesterol in HEP G2 cells.; format: functional, cell-based, HepG2
T2 sequence (P04035 whole entry): T1 sequence (whole entry)

Rattus norvegicus [18] = assay: In vivo inhibition of hepatic cholesterol de novo synthesis in rat after oral administration of 5 mg/kg dose; format: functional
Rattus norvegicus [19] = species on record: Rattus norvegicus; assay: Potency relative to mevinolin was determined with respect to IC50. […]; format: functional
Oryctolagus cuniculus [20] = assay: Tested in vivo for hypocholesterolemic activity by measuring its ability to decrease serum total cholesterol, after oral administration of 50 mg/kg body wt. per day in normolipidemic NZW rabbits; format: functional; summary of the method: as §5
Canis familiaris = assay: Tested in vivo for hypocholesterolemic activity by measuring its ability to decrease serum LDL-cholesterol, after oral administration of 25 mg/kg per day for 14 days in male Beagle dogs.; format: functional, Canis lupus familiaris
Summary of the method: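 Male beagle dogs (n = 4) given neat compound in gelatine capsules daily at 3:00 p.m.; controls received empty capsules. After an overnight fast, venous blood was drawn at 8:00 a.m. Serum lipoproteins were separated by ultracentrifugation (densities 1.006/1.063/1.21). LDL-cholesterol reported as % change versus control.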

[21] = target: T3, 3-hydroxy-3-methylglutaryl-coenzyme A reductase (Rattus norvegicus) (UniProt P51639); assay: as §3; summary of the method: as §4
T3 sequence (whole entry): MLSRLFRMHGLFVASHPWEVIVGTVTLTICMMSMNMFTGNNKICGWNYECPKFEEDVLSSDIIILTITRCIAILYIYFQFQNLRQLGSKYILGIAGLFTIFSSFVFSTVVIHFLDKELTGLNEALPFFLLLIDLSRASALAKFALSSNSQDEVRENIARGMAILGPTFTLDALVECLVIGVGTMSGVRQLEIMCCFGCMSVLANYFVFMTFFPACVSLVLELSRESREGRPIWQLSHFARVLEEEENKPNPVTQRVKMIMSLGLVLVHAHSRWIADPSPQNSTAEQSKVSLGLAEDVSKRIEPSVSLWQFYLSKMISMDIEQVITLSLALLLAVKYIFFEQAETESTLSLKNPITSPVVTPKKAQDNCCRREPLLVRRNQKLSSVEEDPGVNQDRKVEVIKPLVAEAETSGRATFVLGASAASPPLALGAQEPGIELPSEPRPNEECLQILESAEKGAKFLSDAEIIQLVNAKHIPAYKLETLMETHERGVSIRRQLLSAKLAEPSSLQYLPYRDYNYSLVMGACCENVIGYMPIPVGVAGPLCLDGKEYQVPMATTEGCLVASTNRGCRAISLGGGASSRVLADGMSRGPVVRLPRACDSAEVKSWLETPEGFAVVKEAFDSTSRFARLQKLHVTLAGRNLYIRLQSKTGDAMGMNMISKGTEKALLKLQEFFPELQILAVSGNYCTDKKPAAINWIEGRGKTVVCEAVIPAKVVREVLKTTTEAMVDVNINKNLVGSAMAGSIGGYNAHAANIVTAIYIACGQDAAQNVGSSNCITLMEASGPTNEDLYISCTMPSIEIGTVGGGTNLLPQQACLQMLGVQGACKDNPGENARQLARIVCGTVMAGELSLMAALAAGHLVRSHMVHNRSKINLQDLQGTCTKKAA

[22] = target: T4, 3-hydroxy-3-methylglutaryl-coenzyme A reductase (Rattus norvegicus, UniProt P51639); assay: In vitro inhibition of HMG-CoA reductase in solubilized rat liver.
T4 sequence (P51639 whole entry): T3 sequence (whole entry)

[23] = target: T4, 3-hydroxy-3-methylglutaryl-coenzyme A reductase; assay: In vitro inhibition of solubilized HMG-CoA reductase in rat liver.
Oryctolagus cuniculus [24] = assay: Tested in vivo for hypocholesterolemic activity by measuring its ability to decrease serum total cholesterol, after oral administration of 75 mg/kg body wt. per day in normolipidemic NZW rabbits; Very potent; format: functional, organism-based; parameters: dose 75 mg/kg, route oral
Rattus norvegicus [25] = species on record: Rattus norvegicus; assay: In vitro inhibition of microsomal lipid peroxidation; format: functional; summary of the method: as §6

SMILES: CCOC(=O)C(C)(C)Oc1ccc(Cl)cc1 [CLOFIBRATE]
Change (Rattus norvegicus [1]): -29%
Change (Rattus norvegicus [2]): -19%
Change (Rattus norvegicus [3]): 8%
Change (Rattus norvegicus [4]): -40%
Change (Rattus norvegicus [5]): 15%

SMILES: CC(C)(Sc1cc(C(C)(C)C)c(O)c(C(C)(C)C)c1)Sc1cc(C(C)(C)C)c(O)c(C(C)(C)C)c1 [PROBUCOL]
IC50 (Sus scrofa [6]): 500 nM
Relative potency (Sus scrofa [7]): 22
Change (Rattus norvegicus [8]): -24%
Change (Rattus norvegicus [9]): 5%
Change (Rattus norvegicus [10]): -11%
Change (Rattus norvegicus [11]): 4%
Change (Rattus norvegicus [12]): 5%

SMILES: O=C1C[C@H](O)CC(COc2c(Cl)cc(Cl)cc2CC2CCCCC2)O1 (some centres not stated)
Cholesterol (Rattus norvegicus [18]): 36.4%
Relative potency (Rattus norvegicus [19]): 74
Change (Oryctolagus cuniculus [20]): -11%

SMILES: Cc1cc(Cl)cc(CCCOc2ccc(Cl)cc2)c1OCC1C[C@@H](O)CC(=O)O1 (some centres not stated)
Cholesterol (Rattus norvegicus [18]): 25.2%
Relative potency (Rattus norvegicus [19]): 87
Change (Oryctolagus cuniculus [20]): -2%

SMILES: O=C1C[C@H](O)CC(COc2c(Cl)cc(Cl)cc2C(c2ccc(F)cc2)c2ccc(F)cc2)O1 (some centres not stated)
Cholesterol (Rattus norvegicus [18]): 65.6%
Relative potency (Rattus norvegicus [19]): 40

Now from value to compound, other results behind:

Relative potency [13]: 1200
IC50 (Sus scrofa [6]): 6000 nM
IC50 [17]: 4.1 nM
SMILES: CC(=O)[O-].CC(C)c1c(OC[C@@H](O)C[C@@H](O)CC(=O)[O-])c(C(C)C)c(C(C)C)c(O)c1-c1ccc(F)cc1.[Na+].[Na+]
Change (Oryctolagus cuniculus [14]): -12%
Relative potency (Sus scrofa [7]): 2
Relative potency (Rattus norvegicus [15]): < 0.1
inhibition (Rattus norvegicus [16]): < 10%

Relative potency [13]: 90
Relative potency [21]: 43
IC50 [17]: 55 nM
IC50 [22]: 17 nM
SMILES: CC(C)c1cc(-c2ccc(F)cc2)cc(-c2ccc(F)cc2)c1OCC(O)C[C@@H](O)CC(=O)[O-].[Na+] (some centres not stated)
Change (Canis familiaris): 3%

IC50 [23]: 3 nM
IC50 (Oryctolagus cuniculus [24]): Very potent
SMILES: CC(C)c1cc(-c2ccc(F)cc2)c(/C=C/[C@@H](O)C[C@@H](O)CC(=O)[O-])c(C(C)C)n1.[Na+]

IC50 (Rattus norvegicus [25]): 4800 nM
SMILES: CC(=O)Oc1c(C(C)C)c(-c2ccc(F)cc2)c(O)c(C(C)C)c1C(C)C
Relative potency (Rattus norvegicus [15]): 2
inhibition (Rattus norvegicus [16]): 83%
